Activity calls are given as the source filed them. The rule behind the calls is not given here.

The subject of data set [1] is HCC-1.2. Nature of the data set: Photocytotoxicity against human HCC1.2 cells assessed as decrease in cell viability preincubated with day light for 10 mins measured after 48 hrs by neutral red assay. It is filed as functional, cell-based.
Data set [2] has as its system HCC-1.2. Nature of the data set: Cytotoxicity against human HCC1.2 cells assessed as growth inhibition after 48 hrs by neutral red assay. The class given is functional. Particulars: for CC50: HCC-1.2, 48 h, read-out: LD50 (the source's name). An outline of the steps: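 HCC-1.2 hepatocarcinoma cells grown in RPMI1640 with 10% heat-inactivated FCS at 37 °C, 5% CO2. 2 × 10^5 cells/well seeded and grown 48 h. Viable cells quantified by neutral red (50 μg/mL) uptake from serum-free medium over 2 h. Dye dissolved in 1% acetic acid/70% ethanol, read as absorbance 560 minus 620 nm. Triplicate wells; three to five independent experiments; LD50 reported.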

In data set [3] the test system is HCC-1.2. Nature of the data set: Photocytotoxicity against human HCC1.2 cells assessed as decrease in cell viability preincubated with UV light at 365 nm for 10 mins measured after 48 hrs by neutral red assay. It is filed as functional, cell-based.
Data set [4] deals with T1, Polyunsaturated fatty acid lipoxygenase ALOX15 (Homo sapiens) (UniProt P16050).
T1 sequence (whole entry): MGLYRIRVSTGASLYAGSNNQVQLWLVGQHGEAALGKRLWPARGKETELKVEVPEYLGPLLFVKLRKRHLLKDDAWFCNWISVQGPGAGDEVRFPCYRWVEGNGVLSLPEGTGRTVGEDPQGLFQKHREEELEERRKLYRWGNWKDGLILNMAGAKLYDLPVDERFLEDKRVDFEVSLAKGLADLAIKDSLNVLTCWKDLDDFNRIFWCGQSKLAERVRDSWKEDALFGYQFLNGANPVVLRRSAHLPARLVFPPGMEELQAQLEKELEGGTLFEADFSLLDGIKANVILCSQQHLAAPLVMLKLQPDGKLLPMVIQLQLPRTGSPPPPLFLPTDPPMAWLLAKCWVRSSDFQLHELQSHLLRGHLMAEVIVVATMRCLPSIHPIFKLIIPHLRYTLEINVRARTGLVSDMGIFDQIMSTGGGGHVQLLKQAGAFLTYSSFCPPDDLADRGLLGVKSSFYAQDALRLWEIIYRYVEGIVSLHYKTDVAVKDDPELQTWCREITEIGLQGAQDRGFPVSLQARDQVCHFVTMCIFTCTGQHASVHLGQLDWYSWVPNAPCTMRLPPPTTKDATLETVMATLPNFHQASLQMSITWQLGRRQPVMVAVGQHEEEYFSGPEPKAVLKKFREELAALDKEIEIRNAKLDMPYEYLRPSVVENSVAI
Nature of the data set: Inhibition of recombinant human 15-LOX-1 expressed in Escherichia coli BL21(DE3) assessed as residual activity at 50 uM using linoleic acid as substrate preincubated for 10 mins followed by substrate addition. An outline of the steps: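 h-15-LOX-1 (1:100 enzyme stock, 1:400 final) preincubated 10 min at room temperature with inhibitor in 25 mM HEPES pH 7.4, then linoleic acid added to 25 µM final (inhibitor 50 µM final). 13(S)-HpODE formation read as A234 over time, rate taken from linear part within first 16 min; no-inhibitor = 100%, no-enzyme = 0%. Triplicate.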

Data set [5] deals with T2, Polyunsaturated fatty acid lipoxygenase ALOX15 (Homo sapiens, UniProt P16050).
T2 sequence (P16050 whole entry): T1 sequence (whole entry)
Nature of the data set: Inhibition of recombinant human 15-LOX-1 expressed in Escherichia coli BL21(DE3) using linoleic acid as substrate preincubated for 10 mins followed by substrate addition.

Data set [6] relates to HCC-1.2. Nature of the data set: Photocytotoxicity against human HCC1.2 cells assessed as decrease in cell viability at 0.4 to 10 uM preincubated with day light for 10 mins measured after 48 hrs by neutral red assay. The class given is functional, cell-based.
Compound in data set [7]: Nc1[nH]c(C(=O)c2ccccc2)c(-c2ccc(Cl)cc2Cl)c1C(=O)c1ccc(Cl)c(Cl)c1
Nature of the data set: Uncompetitive inhibition of recombinant human 15-LOX-1 expressed in Escherichia coli BL21(DE3) assessed as apparent Km for substrate at 8 uM using linoleic acid as substrate preincubated for 10 mins followed by substrate addition by Lineweaver-Burk plot analysis (reference value: 32.67 +/- 12.23 uM).

Compound in data set [8]: Nc1[nH]c(C(=O)c2ccccc2)c(-c2ccc(Cl)cc2Cl)c1C(=O)c1ccc(Cl)c(Cl)c1
Nature of the data set: Uncompetitive inhibition of recombinant human 15-LOX-1 expressed in Escherichia coli BL21(DE3) assessed as apparent Km for substrate at 6 uM using linoleic acid as substrate preincubated for 10 mins followed by substrate addition by Lineweaver-Burk plot analysis (reference value: 32.67 +/- 12.23 uM).

As for `Nc1[nH]c(C(=O)c2ccccc2)c(-c2ccc(F)cc2F)c1C(=O)c1cccc(Cl)c1`, the result with HCC-1.2 [1] was inactive. In addition, in the data set with HCC-1.2 [2], the Activity entry was “Dose-dependent effect” and the CC50 was 990 nM. The outcome in the data set on HCC-1.2 [3] was inactive.

Usually IC50 stands for the point on the concentration scale where inhibition reaches its midpoint. Consider `NC(=O)c1c(N)[nH]c(C(=O)c2ccccc2)c1-c1ccc(Cl)cc1Cl`, for which the Activity in data set [4] is 109%. Moreover, the IC50 in data set [5] was over 100000 nM.

With `Cc1cccc(C(=O)c2c(N)[nH]c(C(=O)c3ccccc3)c2-c2ccc(Cl)cc2Cl)c1`, in the data set on HCC-1.2 [2], the Activity entry was “Dose-dependent effect” and the CC50 was 1040 nM. Besides, the result in the data set on HCC-1.2 [6] was Active. Further, the IC50 in data set [5] was over 100000 nM.

`Nc1[nH]c(C(=O)c2ccccc2)c(-c2c(F)cccc2F)c1C(=O)c1ccc(Cl)c(Cl)c1`: the Activity in data set [4] amounted to 100%. The 50% inhibitory concentration (IC50) in data set [5] was over 100000 nM.

On to `Nc1[nH]c(C(=O)c2ccccc2)c(-c2ccc(O)cc2O)c1C(=O)c1cccc(Cl)c1`, for which, in the data set on HCC-1.2 [2], the Activity result was “Dose-dependent effect” and the CC50 worked out at 2750 nM. Moreover, in data set [5], the IC50 came to 8300 nM.

For `Nc1[nH]c(C(=O)c2ccccc2)c(-c2ccc(Cl)cc2Cl)c1C(=O)c1ccc(Cl)cc1`, in the data set with HCC-1.2 [2], the Activity entry is “Dose-dependent effect” and the CC50 worked out at 1050 nM. The half-inhibitory concentration (IC50) in data set [5] was over 100000 nM.

Turning to `Nc1[nH]c(C(=O)c2ccccc2)c(-c2ccc(Cl)cc2Cl)c1C(=O)c1cccc(Br)c1`, in the data set on HCC-1.2 [2], the Activity entry was “Dose-dependent effect” and the CC50 was determined as 1640 nM. In addition, the IC50 in data set [5] was found to be 6300 nM.

As for `Nc1[nH]c(C(=O)c2ccccc2)c(-c2ccc3ccccc3c2)c1C(=O)c1ccc(Cl)c(Cl)c1`, in the data set with HCC-1.2 [2], the Activity entry is “Dose-dependent effect” and the CC50 is 2640 nM.

With `Nc1[nH]c(C(=O)c2ccccc2)c(-c2ccc(Cl)cc2Cl)c1C(=O)c1ccccc1`, the Activity in data set [4] was found to be 73.1%. Also, the IC50 in data set [5] is over 100000 nM.

B1: Polyunsaturated fatty acid lipoxygenase ALOX15 (Homo sapiens), P16050 (protein)
chain: T1 sequence (whole entry)
Usually Km stands for the concentration of substrate that gives half-maximal velocity. For the molecule B1, the Km in data set [7] came to 20 µM; in data set [8], 24 µM.
